Source: PubChem (several laboratories)
DNA FID counter = fluorescent intercalator displacement, NS3 helicase counter-screen | DNA fluorescent intercalator displacement, fluorescence | inhibition, % at 7.9 µM | hit rate 0.17% among 290,000 | AID 1845; in the data active = inhibition above about 37%;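 note: 0% = vehicle and 100% = reference compound; higher means more ethidium bromide displaced from hairpin DNA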
HSP90 refold inh = HSP90 refolding inhibition in rabbit reticulocyte lysate | inhibition, % at 5.6 µM | hit rate 0.91% among 290,000 | luciferase refolding luminescence, 3 h;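 active = inhibition above the screen-wide mean plus 3 SD, computed separately per campaign, cut at about 16% in these data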;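 note: 0% = DMSO wells and 100% = 60 µM geldanamycin wells; inhibitors lower the luminescence because luciferase stays unfolded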
HSF1 inhib = HSF1 inhibition | hit rate 0.77% among 300,000 | AID 2098 | activity change, negative = inhibition, % at 7.5 µM (by protocol) | NIH3T3-HGL HSE-luciferase, MG132-induced, luminescence 8 h; active compounds read low;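 active = more than half of replicate wells show activity change below -50%, luminescence cut by over half; inconclusive = some wells, but at most half, below -50%; inactive = no replicate well below -50%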;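 note: luciferase reports HSF-1 transcriptional activity via heat shock element; 0% = median of DMSO wells and -100% = zero luminescence signal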
HSF-1 act = increases HSF-1 driven luciferase reporter signal | NIH3T3-HGL HSF-1 luciferase reporter, MG132, 8 h; 100% = twice DMSO control signal | activation, % at 9 µM | hit rate 1.7% among 300,000 | AID 504408;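 active = mean replicate activation of at least 50% with a set share of replicates each reaching 50%; inconclusive = only one of those two conditions met; inactive = mean below 50% and too few replicates reaching it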;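 note: 0% = median of the neutral control wells and 100% = twice that signal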
NS3 helicase inh = HCV NS3 helicase inhibition; NS3 helicase DNA unwinding, Cy5 molecular beacon fluorescence; inhibition, % at 10.9 µM; hit rate 0.56% among 290,000;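 active = inhibition above the mean of all tested compounds plus 3 SD, set per campaign, cut at about 35% in these data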;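 note: 0% = DMSO wells and 100% = thioflavine S control wells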
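test system = hepatitis C virus NS3 helicase domain fragment enzyme | reagent = annealed dual-labelled DNA beacon duplex, ATP-started | times = 1 h at 25 °C | detection = Cy5 fluorescence, 0 and 60 min reads | read-out basis = percent inhibition from t60/t0 fluorescence ratio | control set = DMSO and thioflavine S | replication = one well per compound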
core dimer inh = blocks dimerization of HCV core protein; inhibition, % at 5 µM; TR-FRET GST/Flag-core106 dimerization, 1536-well; hit rate 0.33% among 300,000;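 active = inhibition above the mean of all tested compounds plus 3 SD, set per screening campaign, cut at about 45% in these data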
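System – GST-tagged and Flag-tagged HCV core protein residues 1-106 · Repeats – one well for each compound · Technique – TR-FRET 671 and 617 nm emission · Doses – one concentration, 5 µM, in 0.5% DMSO · Times – 4 h, 22.5 °C incubation · Also added – Eu donor and XL665 acceptor anti-tag antibodies · Measure – percent inhibition of core106 dimerization signal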
Numbers without * were called inactive; ? = inconclusive; · = not tested or not shown. A selection: hits, their analogues and other compounds. The true share with any hit is near 3.9%.

SMILES	DNA FID counter	HSP90 refold inh	HSF1 inhib	HSF-1 act	NS3 helicase inh	core dimer inh
COc1ccc(C(NC=O)c2cc(OC)c(OC)cc2Br)cc1OC (centres undefined)	-10	-1	6	18	4	-6
COc1ccc(-n2c(C)cc(/C=C3\C(=O)NN(c4ccccc4)C3=O)c2C)cc1	-4	-8	7	25	1	10
O=C(Nc1ccc2c(c1)OCO2)C1CCCN(c2nc3ccccc3s2)C1 (centres undefined)	-10	0	32	77*	-7	5
COC(=O)c1ccc2c(=O)n(CC3CCCO3)c(SCC(=O)Nc3ccccc3OC)nc2c1 (centres undefined)	-3	4	28	55*	-10	7
Cc1ccc(C)c(C(=O)COC(=O)CNS(=O)(=O)c2ccccc2)c1	-26	-1	-8	18	4	6
Brc1ccc(-c2nnc3n2-c2ccccc2CC3)cc1	-11	0	-7	14	-11	1
COc1cc(/C=C2/C(=O)N(c3ccc(C(=O)O)cc3)N=C2C)cc(OC)c1O	-12	4	-3	-4	22	·
NC(=O)COC(=O)CNC(=O)c1sc2ccccc2c1Cl	0	4	-2	-9	-9	-2
COC(=O)C(NC(=O)CNS(=O)(=O)c1ccc(Br)cc1)c1ccccc1 (centres undefined)	-19	4	19	54*	1	-2
O=C(NCc1cccnc1)c1ccc([N+](=O)[O-])o1	3	2	29	70*	4	-3
Cc1ccn2c(Nc3ccccc3C)c(-c3cccnc3)nc2c1	-22	-1	6	20	-17	3
COc1ccc(/C=C(\C#N)C(=O)NCc2ccccc2)cc1O	-11	-1	7	18	2	4
Cc1ccc(-c2nn(-c3ccccc3)cc2CN(C)C(=O)CCC(=O)O)cc1C	-30	-2	-55*	-60	1	6
Cc1ccc(CNC(=S)NCc2ccncc2)cc1	-2	4	·	·	2	-1
c1cncc(-c2nc(-c3ccc4c(c3)OCCO4)cs2)c1	-29	16	32	64*	15	-14
Cc1ccc2c(C(=O)CSc3ccccc3)c(C)[nH]c2c1	-1	-3	24	55*	2	-19
CC(C)(C)NC(=O)NC(=O)COC(=O)c1cc[n+]([O-])cc1	0	5	-9	-8	5	-2
CCOC(=O)c1c(S(=O)(=O)NCC2CCN(CCc3cccs3)CC2)c(C)n(C)c1C	6	-2	13	?	-1	9
CC12c3ccccc3C(c3ccccc31)C1C(=O)N(Cc3cccnc3)C(=O)[C@H]12 (some centres undefined)	-17	2	29	70*	-9	3
COc1ccc(/C=C/C(=O)c2c(C)nc3ccccn23)cc1	-6	-5	31	63*	-9	3
CCn1cc(C(=O)Nc2cccc(C)c2)c(=O)c2ccc(C)nc21	0	1	-5	1	5	-1
COCCN=c1scc(-c2ccco2)n1/N=C/c1ccc(O)c(O)c1O	-16	1	·	·	21	54*
C#CCOc1c(Cl)cc(C2C3=C(CCCC3=O)N(CC(=O)O)C3=C2C(=O)CCC3)cc1OC	-25	-1	16	14	8	-1
O=C(O)c1ccc(NC2=C(N3CCOCC3)C(=O)c3ccccc3C2=O)cc1	0	3	-12	-13	14	-18
Cc1ccc(-n2nc(C(=O)NCc3ccco3)c3c4ccccc4n(C)c3c2=O)cc1	-12	4	14	21	-1	47*
SMILES	DNA FID counter	HSP90 refold inh	HSF1 inhib	HSF-1 act	NS3 helicase inh	core dimer inh
CCn1c(SCC(=O)Nc2nccs2)nnc1-c1ccc(C)cc1	-31	3	4	4	-3	-1
C/C(CC(=O)Nc1ccc2ccccc2c1)=N\NC(=O)c1ccc(O)c(O)c1	-5	2	14	55*	9	-7
CC(=O)NCCc1nc2ccccc2n1CCCCOc1ccccc1	-30	10	18	54*	0	·
N=c1c(C(=O)NCCN2CCOCC2)cc2c(=O)n3ccccc3nc2n1CCCN1CCOCC1	76*	-2	-2	20	12	-7
COc1nc(-c2ccccc2)cc(C(F)(F)F)n1	2	3	-5	-12	-1	3
O=C(Cn1cc2c(n1)CCCC2)NCCCN1CCN(c2ccccc2F)CC1	3	-2	-4	5	-12	0
Cn1c(/C=C/c2ccccc2)nc2ccccc21	-2	14	-21	-5	-2	-2
Cc1cc(C(=O)COC(=O)c2ccc([N+](=O)[O-])o2)c(C)n1CC1CCCO1 (centres undefined)	-10	8	-9	-12	15	-4
Cc1cc(=O)[nH]c(-n2ncc(C#N)c2N)n1	-4	1	27	69*	2	-1
Cc1ccc(NC(=O)c2cc(NC(=O)c3ccco3)ccc2N2CCOCC2)cc1	-24	-2	-64*	-72	-15	-1
O=C(Oc1ccc2c(c1)OCO2)c1cc2c(s1)CCC2	-7	3	33	81*	21	87*
O=C(NCc1ccc(Cl)cc1)c1cc2c(s1)CS(=O)(=O)C2	-5	-2	4	14	17	0
COc1ccc(NC(=O)n2ncc3c(C)cccc32)cc1	-7	2	39	60*	-19	-3
O=C(c1cc(Cl)ccc1Cl)N1CCOCC1	0	5	-72*	-78	-8	-14
COc1cc(NC(=O)CN(C)S(=O)(=O)c2ccc(-c3ccc(=O)[nH]n3)s2)cc(OC)c1	-45	-2	-91*	-93	6	22
COc1ccc(-c2cn3ccccc3n2)cc1[N+](=O)[O-]	2	3	28	55*	-15	6
COc1ccc(-c2nnc(SCC(=O)c3ccc(C)o3)o2)cc1	-15	-3	22	17	-3	·
CCn1cnc2sc(C(=O)Nc3ccc4c(c3)OCO4)c(C)c2c1=O	-4	0	33	67*	-1	-2
O=C(CSc1nnc(-c2ccco2)n1Cc1ccccc1)OC1CCCCC1	-34	2	47	79*	6	14
O=C(OCCN1CCOCC1)c1cccs1	3	2	-3	2	-6	-4
Cc1ccc(N2C=Nc3ccc(C)c4nc(C)cc2c34)cc1	10	-3	0	-8	0	2
O=C(CC1SC(=Nc2cccc3ccccc23)N(Cc2ccccn2)C1=O)Nc1ccccc1Br (centres undefined)	-1	1	6	8	10	13
CCC(=O)Nc1c(S(=O)(=O)c2ccc(C)cc2)c2nc3ccccc3nc2n1C(C)c1ccccc1 (centres undefined)	-10	-4	0	12	-11	10
COc1ccc(N(C(=O)c2ccco2)C(C(=O)NC2CCCC2)c2cccs2)cc1OC (centres undefined)	-22	0	-3	0	2	0
Cc1cccc(CNC(=O)CC2C(=O)NCCN2C2CCCC2)c1 (centres undefined)	-8	-1	-4	-15	-3	-10
CC12CN(C(=S)Nc3ccccc3)CC(C)(CN(C(=S)Nc3ccccc3)C1)C2=O	8	-3	28	74*	-4	-3
O=C(Nc1ncccc1O)c1c(O)c2ccccc2[nH]c1=O	-4	1	3	2	-2	-7
